63 compounds from PubChem BioAssay AID1229 (Sanford-Burnham Center for Chemical Genomics, 2008) can be followed below.

The campaign covered roughly 190,000 compounds. About 10 (0.005%) were called active.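 How the source made its calls: active means diaphorase activity raised at least twofold by the compound at 20 µM; inactive means activation factor below 2.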 The list comes from a sample in which actives are over-represented; it also holds similar structures and randomly drawn compounds.

The nature of this experiment: compounds boosting diaphorase resazurin reduction – biochemical, uHTS, resorufin fluorescence, counter-screen for diaphorase-coupled primary assays, primary screen (AID 1229). The following applies: Diaphorase/resazurin coupled assay, 16 min, at 20 µM, hits give high values, 1 = vehicle wells, 0 = NADH-free wells. The procedure, abridged: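 Material: Purified diaphorase enzyme from Clostridium kluyveri | Buffer or medium: 50 mM HEPES pH 7.4 with 4.542 mM MgCl2, 0.005% Tween 20 | Times: 16 min enzyme reaction, ambient temperature | Signal: Red resorufin fluorescence at 544/590 nm excitation/emission | Measure: Increased resorufin signal from activators or reducing compounds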
Regarding `O=C1c2ccccc2C(=O)N1CCC(O)C[N+](=O)[O-]` (stereo not drawn), the activation factor is 1 (inactive).

`Nc1[nH]c(=S)nc2nc(-c3ccccc3)c(-c3ccccc3)nc12`: the activation factor was 0.8 (inactive).

For the compound `COc1cccc(-n2c(=S)[nH]c3c(oc4ccccc43)c2=O)c1`, the activation factor was 0.3 (inactive).

In the case of `NS(=O)(=O)c1ccc(NC(=S)NNC(=O)c2cccs2)cc1`, the activation factor was 0.8 (inactive).

On to `O=C(NC(=S)Nc1ccc2oc(=O)ccc2c1)c1ccc(-c2cccc(Cl)c2Cl)o1`, for which the activation factor was 1.1 (inactive).

Consider `CN1CCNC(=O)C1CC(=O)N1CC=C(c2ccc(F)cc2)CC1` (stereo not drawn), for which the activation factor was 0.9 (inactive).

As to `COC(=O)C1=NNC2(c3ccc(C)cc3)C(=O)N(c3cccc(C)c3C)C(=O)C12` (stereo not drawn), the activation factor is 0.9 (inactive).

On to `CC(=O)Nc1ccc(-c2csc(NC=C3C(=O)OC(C)(C)OC3=O)n2)cc1`, for which the activation factor was 0.9 (inactive).

With `CONc1nc2nonc2nc1NOC`, the activation factor is 0.9 (inactive).

`O=C(COc1cccc(F)c1)Oc1ccc(C(=O)c2ccccc2)cc1`: the activation factor is 0.9 (inactive).

As for `CCOc1ccc(N2C(=O)CN(c3cccc4ccccc34)C2=S)cc1`, the activation factor was 1 (inactive).

In the case of `CCCOc1ccc(NC(=O)CC2C(=O)N(C)C(=S)N2Cc2ccc3c(c2)OCO3)cc1` (stereo not drawn), the activation factor was 0.8 (inactive).

Take `C=CCn1c(COc2ccc(F)cc2)nnc1SCC(=O)Nc1cccc(S(N)(=O)=O)c1`: the activation factor was 1.1 (inactive).

Take `O=C(COC(=O)c1ccc(Cl)nc1)NCc1ccc2c(c1)OCO2`: the activation factor is 1 (inactive).

`COc1ccc(-c2csc(-c3cccs3)n2)cc1OC`: the activation factor is 0.8 (inactive).

Regarding `C=C(C)c1cccc(C(C)(C)NC(=O)NC2CCCC2)c1`, the activation factor was 0.9 (inactive).

In the case of `Cc1cc(C)n2nc(SCC(N)=O)nc2n1`, the activation factor was 1 (inactive).

On to `Cc1nc([N+](=O)[O-])cn1CC(=O)Nc1ccc2c(c1)OCO2`, for which the activation factor was 0.9 (inactive).

In the case of `COc1ccc(NS(=O)(=O)c2cc(NC(=O)C3CCCCC3)ccc2N2CCOCC2)cc1`, the activation factor was 1.1 (inactive).

For `O=C(NC(=S)Nc1ccc(S(=O)(=O)Nc2ncccn2)cc1)c1cccc(Br)c1`, the activation factor was 0.9 (inactive).

For `CC1CN(S(=O)(=O)c2ccc(C(=O)NN3CCN(C)CC3)cc2)CC(C)O1` (stereo not drawn), the activation factor was 0.9 (inactive).

For `CC(=O)NCCn1c(SCC(=O)Nc2ccc(C)cc2)nc2ccccc2c1=O`, the activation factor is 0.9 (inactive).

Turning to `CCOc1ccc(C(=O)NC(=S)Nc2ccc(N3CCOCC3)c(Cl)c2)cc1[N+](=O)[O-]`, the activation factor was 0.8 (inactive).

Consider `COC(=O)CC1=NN(c2ccccc2)C(=O)C1`, for which the activation factor was 1.1 (inactive).

Consider `CCCc1nnc(SCC(=O)N2C(C)CCCC2C)n1CC` (stereo not drawn), for which the activation factor was 0.9 (inactive).

As to `Cc1cccc2cc3c(N)c(C(=O)N4CCCc5ccccc54)sc3nc12`, the activation factor was 0.8 (inactive).

On to `CNC(=O)c1ccc(NC(=O)c2cccc(C(F)(F)F)c2)cc1`, for which the activation factor is 0.9 (inactive).

For the compound `O=C(CSc1ccc(-c2ccccc2)nn1)NCC1CCCO1` (stereo not drawn), the activation factor was 1.1 (inactive).

As for `CC(C)CCN1CCN(Cc2ccc(C(F)(F)F)cc2)CC1CCO` (stereo not drawn), the activation factor is 1 (inactive).

Take `O=C(/C(=C/c1cccc(Cl)c1)c1nc2ccccc2[nH]1)c1ccccc1`: the activation factor was 0.9 (inactive).

`Cc1cc(C)n(Cc2cnc(N3CCOCC3)s2)n1`: the activation factor is 1 (inactive).

Take `C/C(=N\NC(=O)CNC(=O)C(c1ccccc1)c1ccccc1)c1ccc(C)cc1`: the activation factor was 0.9 (inactive).

As for `Cc1ccc(S(=O)(=O)N(CC(=O)NN=C2CCN(C)CC2)c2ccc(F)cc2)cc1`, the activation factor is 0.9 (inactive).

Take `CNC(=O)COc1ccc(S(=O)(=O)Nc2ccccc2)cc1`: the activation factor is 0.8 (inactive).

For the compound `Cn1c(SCC(=O)Nc2ccc(Br)cc2F)nnc1-c1ccco1`, the activation factor was 0.9 (inactive).

Consider `Cc1ccc(NC(=O)NNC(=O)c2sccc2-n2cccc2)cc1`, for which the activation factor is 1 (inactive).

Regarding `CCCNCc1cc(OCC)c(OCC(=O)Nc2ccccc2)cc1Br`, the activation factor is 0.9 (inactive).

For `NC1=NC(=O)C(Cc2cccc(Cl)c2Cl)S1` (stereo not drawn), the activation factor was 1 (inactive).

`CCN(CC)CCOCCOc1ccc(Cl)c2ccccc12`: the activation factor is 0.8 (inactive).

As for `COc1ccc(CN2CCN(Cc3cn(C)nc3-c3ccccc3)CC2CCO)c(C)c1C` (stereo not drawn), the activation factor is 1 (inactive).

As to `Cc1ccc(C(=O)OC(C)CN2CCOCC2)cc1` (stereo not drawn), the activation factor was 1 (inactive).

Regarding `C/C(Cn1nnc2ccccc21)=N\OC(=O)c1cc(F)c(F)cc1Cl`, the activation factor was 0.9 (inactive).

Take `Cc1ccc(NN=Nc2nc3c([nH]2)c(=O)n(C)c(=O)n3C)cc1`: the activation factor is 0.6 (inactive).

In the case of `COc1ccc(/C=C(\C#N)C(=O)NCCCn2ccnc2)cc1`, the activation factor is 1 (inactive).

Turning to `COc1ccc([N+](=O)[O-])cc1NC(=O)c1ccc(N(Cc2ccccc2C)S(C)(=O)=O)cc1`, the activation factor is 0.9 (inactive).

For `COc1ccc(C)cc1NC(=S)Nc1ccccc1SC`, the activation factor was 1 (inactive).

With `O=C(C1=C[C@H](c2coc3ccccc3c2=O)C[C@H](OCc2ccc(CO)cc2)O1)N1CCOCC1`, the activation factor was 0.8 (inactive).

With `COC(=O)CCc1sc(Nc2ccc(Br)cc2)nc1-c1ccc(OC)cc1`, the activation factor is 0.8 (inactive).

`CCN(CC(=O)NCCc1ccccc1)S(=O)(=O)c1ccccc1`: the activation factor is 1 (inactive).

For `Cc1cc(Cl)ccc1C(=O)C1CCCN(C(=O)CCN2CCCO2)C1` (stereo not drawn), the activation factor is 1 (inactive).

`NC(=O)C[C@@H]1NC(=O)CNC(=O)c2cc([N+](=O)[O-])cc(I)c2NCCC(C(N)=O)NC1=O` (stereo partly drawn): the activation factor was 1.1 (inactive).

With `CC(C(=O)O)n1cnc2sc3c(c2c1=O)CCCC3` (stereo not drawn), the activation factor was 0.9 (inactive).

With `Cc1ccc(NC(=S)N(CCCN2CCCC2)Cc2cccn2Cc2ccc(Cl)cc2)cc1`, the activation factor was 1 (inactive).

As to `COC(=O)CSc1ccc2nnc(CCNS(=O)(=O)c3ccc(C)cc3)n2n1`, the activation factor is 0.7 (inactive).

Take `O=C(NCc1ccccc1)C1=C[C@@H](c2ccc(C(F)(F)F)cc2)C[C@@H](OCc2ccc(CO)cc2)O1`: the activation factor was 0.6 (inactive).

As to `Cc1cccc(NC(=O)Nc2ccc3c(c2)OCO3)n1`, the activation factor was 0.8 (inactive).

Take `CCCCC(=O)Nc1ccc(C(=O)Nc2cc(C(F)(F)F)ccc2Cl)cc1`: the activation factor is 1 (inactive).

For the compound `O=C(c1ccc2c(c1)N(Cc1ccc(F)cc1)C(=O)c1ccccc1S2(=O)=O)N1CCN(c2ccccn2)CC1`, the activation factor was 0.8 (inactive).

As for `Cc1ccc(NC2=C(Cl)C(=O)OC2OC(=O)c2ccccc2C)cc1` (stereo not drawn), the activation factor is 0.9 (inactive).

In the case of `Cc1cccc(C(=O)OCC(=O)NCC(C)C)c1O`, the activation factor is 0.9 (inactive).

On to `O=S(=O)(Nc1cc(S(=O)(=O)N2CCOCC2)ccc1N1CCCC1)c1cccs1`, for which the activation factor is 0.9 (inactive).

For the compound `COCC1CCCN(Cc2cn[nH]c2-c2cc3ccccc3o2)C1` (stereo not drawn), the activation factor is 0.9 (inactive).

For the compound `CCCN=C1NC(=O)C(CC(=O)NCCc2ccc(OC)c(OC)c2)S1` (stereo not drawn), the activation factor was 0.9 (inactive).
